{
  "source": "ChEMBL document CHEMBL4145561",
  "about": "“Tiacumicin Congeners with Improved Antibacterial Activity from a Halogenase-Inactivated Mutant” (2018)",
  "type_in_all_cases": "functional",
  "key": {"Micrococcus luteus": {"tested_on": "Micrococcus luteus", "experiment": "Antimicrobial activity against Micrococcus luteus SCSIO ML01 by broth microdilution method", "procedure,_shortened": "(§1)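 Mueller Hinton broth microdilution; MIC read as the minimal inhibitory concentration. Run against a panel of indicator strains that included MRSA, S. aureus ATCC 29213, B. thuringiensis SCSIO BT01, M. luteus SCSIO ML 01 and E. faecalis ATCC 29212.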"}, "Bacillus thuringiensis": {"tested_on": "Bacillus thuringiensis", "experiment": "Antimicrobial activity against Bacillus thuringiensis SCSIO BT01 by broth microdilution method", "procedure,_shortened": "as §1"}, "Staphylococcus aureus [1]": {"tested_on": "Staphylococcus aureus", "experiment": "Antimicrobial activity against Staphylococcus aureus ATCC 29213 by broth microdilution method", "procedure,_shortened": "as §1"}, "Enterococcus faecalis": {"tested_on": "Enterococcus faecalis", "experiment": "Antimicrobial activity against Enterococcus faecalis ATCC 29212 by broth microdilution method", "procedure,_shortened": "as §1"}, "Staphylococcus aureus [2]": {"tested_on": "Staphylococcus aureus", "experiment": "Antimicrobial activity against methicillin-resistant Staphylococcus aureus isolate shhs-A1 by broth microdilution method", "procedure,_shortened": "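Minimal inhibitory concentration determined by broth microdilution in Mueller Hinton broth against methicillin-resistant S. aureus shhs-A1, one strain of an indicator panel that also included S. aureus ATCC 29213, B. thuringiensis SCSIO BT01, M. luteus SCSIO ML 01 and E. faecalis ATCC 29212.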"}},
  "data": [
    {"smiles": "CCc1cc(O)cc(O)c1C(=O)O[C@H]1[C@H](O)[C@H](O)[C@H](OC/C2=C\\C=C\\C[C@H](O)/C(C)=C/[C@H](CC)[C@@H](O[C@@H]3OC(C)(C)[C@@H](OC(=O)C(C)C)[C@H](O)[C@@H]3O)/C(C)=C/C(C)=C/C[C@@H](CC)OC2=O)O[C@@H]1C", "values": [
      {"measurement": "MIC", "setting": "Micrococcus luteus", "value": "> 128", "unit": "µg/mL"},
      {"measurement": "MIC", "setting": "Bacillus thuringiensis", "value": 16, "unit": "µg/mL"},
      {"measurement": "MIC", "setting": "Staphylococcus aureus [1]", "value": "> 128", "unit": "µg/mL"},
      {"measurement": "MIC", "setting": "Enterococcus faecalis", "value": "> 128", "unit": "µg/mL"},
      {"measurement": "MIC", "setting": "Staphylococcus aureus [2]", "value": "> 128", "unit": "µg/mL"}
    ]},
    {"smiles": "CC[C@H]1/C=C(\\C)[C@@H](O)C/C=C/C=C(\\CO[C@@H]2O[C@H](C)[C@@H](O)[C@H](O)[C@@H]2OC)C(=O)O[C@H]([C@@H](C)O)C/C=C(C)/C=C(\\C)[C@@H]1O[C@@H]1OC(C)(C)[C@@H](OC(=O)C(C)C)[C@H](O)[C@@H]1O", "values": [
      {"measurement": "MIC", "setting": "Micrococcus luteus", "value": "> 128", "unit": "µg/mL"},
      {"measurement": "MIC", "setting": "Bacillus thuringiensis", "value": "> 128", "unit": "µg/mL"},
      {"measurement": "MIC", "setting": "Staphylococcus aureus [1]", "value": "> 128", "unit": "µg/mL"},
      {"measurement": "MIC", "setting": "Enterococcus faecalis", "value": "> 128", "unit": "µg/mL"},
      {"measurement": "MIC", "setting": "Staphylococcus aureus [2]", "value": "> 128", "unit": "µg/mL"}
    ]},
    {"smiles": "CCc1cc(O)cc(O)c1C(=O)O[C@H]1[C@H](O)[C@H](OC)[C@H](OC/C2=C\\C=C\\C[C@H](O)/C(C)=C/[C@H](CC)[C@@H](O[C@@H]3OC(C)(C)[C@@H](OC(=O)C(C)C)[C@H](O)[C@@H]3O)/C(C)=C/C(C)=C/C[C@@H](C(C)=O)OC2=O)O[C@@H]1C", "values": [
      {"measurement": "MIC", "setting": "Micrococcus luteus", "value": "> 128", "unit": "µg/mL"},
      {"measurement": "MIC", "setting": "Bacillus thuringiensis", "value": 8, "unit": "µg/mL"},
      {"measurement": "MIC", "setting": "Staphylococcus aureus [1]", "value": "> 128", "unit": "µg/mL"},
      {"measurement": "MIC", "setting": "Enterococcus faecalis", "value": "> 128", "unit": "µg/mL"},
      {"measurement": "MIC", "setting": "Staphylococcus aureus [2]", "value": "> 128", "unit": "µg/mL"}
    ]},
    {"smiles": "CCc1cc(O)cc(O)c1C(=O)O[C@H]1[C@H](O)[C@H](OC)[C@H](OC/C2=C\\C=C\\C[C@H](O)/C(C)=C/[C@H](CC)[C@@H](O[C@@H]3OC(C)(C)[C@@H](OC(C)=O)[C@H](O)[C@@H]3O)/C(C)=C/C(C)=C/C[C@@H]([C@@H](C)O)OC2=O)O[C@@H]1C", "values": [
      {"measurement": "MIC", "setting": "Micrococcus luteus", "value": 64, "unit": "µg/mL"},
      {"measurement": "MIC", "setting": "Bacillus thuringiensis", "value": 8, "unit": "µg/mL"},
      {"measurement": "MIC", "setting": "Staphylococcus aureus [1]", "value": 128, "unit": "µg/mL"},
      {"measurement": "MIC", "setting": "Enterococcus faecalis", "value": "> 128", "unit": "µg/mL"},
      {"measurement": "MIC", "setting": "Staphylococcus aureus [2]", "value": "> 128", "unit": "µg/mL"}
    ]},
    {"smiles": "CCCc1cc(O)cc(O)c1C(=O)O[C@H]1[C@H](O)[C@H](OC)[C@H](OC/C2=C\\C=C\\C[C@H](O)/C(C)=C/[C@H](CC)[C@@H](O[C@@H]3OC(C)(C)[C@@H](OC(=O)C(C)C)[C@H](O)[C@@H]3O)/C(C)=C/C(C)=C/C[C@@H]([C@@H](C)O)OC2=O)O[C@@H]1C", "values": [
      {"measurement": "MIC", "setting": "Micrococcus luteus", "value": 1, "unit": "µg/mL"},
      {"measurement": "MIC", "setting": "Bacillus thuringiensis", "value": 0.5, "unit": "µg/mL"},
      {"measurement": "MIC", "setting": "Staphylococcus aureus [1]", "value": 2, "unit": "µg/mL"},
      {"measurement": "MIC", "setting": "Enterococcus faecalis", "value": 4, "unit": "µg/mL"},
      {"measurement": "MIC", "setting": "Staphylococcus aureus [2]", "value": 2, "unit": "µg/mL"}
    ]},
    {"smiles": "CCc1cc(O)cc(O)c1C(=O)O[C@H]1[C@H](O)[C@H](OC)[C@H](OC/C2=C\\C=C\\C[C@H](O)/C(C)=C/[C@H](CC)[C@@H](O[C@@H]3OC(C)(C)[C@@H](OC(=O)C(C)C)[C@H](O)[C@@H]3O)/C(C)=C/C(C)=C/C[C@@H]([C@@H](C)O)OC2=O)O[C@@H]1C", "values": [
      {"measurement": "MIC", "setting": "Micrococcus luteus", "value": 2, "unit": "µg/mL"},
      {"measurement": "MIC", "setting": "Bacillus thuringiensis", "value": 1, "unit": "µg/mL"},
      {"measurement": "MIC", "setting": "Staphylococcus aureus [1]", "value": 2, "unit": "µg/mL"},
      {"measurement": "MIC", "setting": "Enterococcus faecalis", "value": 16, "unit": "µg/mL"},
      {"measurement": "MIC", "setting": "Staphylococcus aureus [2]", "value": 2, "unit": "µg/mL"}
    ]},
    {"smiles": "CC[C@@H]1C/C=C(C)/C=C(\\C)[C@H](O[C@@H]2OC(C)(C)[C@@H](O)[C@H](O)[C@@H]2O)[C@@H](CC)/C=C(\\C)[C@@H](O)C/C=C/C=C(\\CO[C@@H]2O[C@H](CO)[C@@H](O)[C@H](O)[C@@H]2O)C(=O)O1", "values": [
      {"measurement": "MIC", "setting": "Micrococcus luteus", "value": "> 128", "unit": "µg/mL"},
      {"measurement": "MIC", "setting": "Bacillus thuringiensis", "value": "> 128", "unit": "µg/mL"},
      {"measurement": "MIC", "setting": "Staphylococcus aureus [1]", "value": "> 128", "unit": "µg/mL"},
      {"measurement": "MIC", "setting": "Enterococcus faecalis", "value": "> 128", "unit": "µg/mL"},
      {"measurement": "MIC", "setting": "Staphylococcus aureus [2]", "value": "> 128", "unit": "µg/mL"}
    ]},
    {"smiles": "CCc1cc(O)cc(O)c1C(=O)O[C@H]1[C@H](O)[C@H](OC)[C@H](OC/C2=C\\C=C\\C[C@H](O)/C(C)=C/[C@H](CC)[C@@H](O[C@@H]3OC(C)(C)[C@@H](OC(=O)C(C)C)[C@H](O)[C@@H]3O)/C(C)=C/C(C)=C/C[C@@H](CC)OC2=O)O[C@@H]1C", "values": [
      {"measurement": "MIC", "setting": "Micrococcus luteus", "value": "> 128", "unit": "µg/mL"},
      {"measurement": "MIC", "setting": "Bacillus thuringiensis", "value": 4, "unit": "µg/mL"},
      {"measurement": "MIC", "setting": "Staphylococcus aureus [1]", "value": "> 128", "unit": "µg/mL"},
      {"measurement": "MIC", "setting": "Enterococcus faecalis", "value": "> 128", "unit": "µg/mL"},
      {"measurement": "MIC", "setting": "Staphylococcus aureus [2]", "value": "> 128", "unit": "µg/mL"}
    ]},
    {"smiles": "CC[C@H]1/C=C(\\C)[C@@H](O)C/C=C/C=C(\\CO[C@@H]2O[C@H](C)[C@@H](OC(=O)c3c(C)cc(O)cc3O)[C@H](O)[C@@H]2OC)C(=O)O[C@H]([C@@H](C)O)C/C=C(C)/C=C(\\C)[C@@H]1O[C@@H]1OC(C)(C)[C@@H](OC(=O)C(C)C)[C@H](O)[C@@H]1O", "values": [
      {"measurement": "MIC", "setting": "Micrococcus luteus", "value": 16, "unit": "µg/mL"},
      {"measurement": "MIC", "setting": "Bacillus thuringiensis", "value": 8, "unit": "µg/mL"},
      {"measurement": "MIC", "setting": "Staphylococcus aureus [1]", "value": 16, "unit": "µg/mL"},
      {"measurement": "MIC", "setting": "Enterococcus faecalis", "value": 64, "unit": "µg/mL"},
      {"measurement": "MIC", "setting": "Staphylococcus aureus [2]", "value": 16, "unit": "µg/mL"}
    ]},
    {"smiles": "CCC(=O)O[C@H]1[C@H](O)[C@H](O)[C@H](O[C@H]2/C(C)=C/C(C)=C/C[C@@H]([C@@H](C)O)OC(=O)/C(CO[C@@H]3O[C@H](C)[C@@H](OC(=O)c4c(O)cc(O)cc4CC)[C@H](O)[C@@H]3OC)=C/C=C/C[C@H](O)/C(C)=C/[C@@H]2CC)OC1(C)C", "values": [
      {"measurement": "MIC", "setting": "Micrococcus luteus", "value": 16, "unit": "µg/mL"},
      {"measurement": "MIC", "setting": "Bacillus thuringiensis", "value": 2, "unit": "µg/mL"},
      {"measurement": "MIC", "setting": "Staphylococcus aureus [1]", "value": 8, "unit": "µg/mL"},
      {"measurement": "MIC", "setting": "Enterococcus faecalis", "value": 32, "unit": "µg/mL"},
      {"measurement": "MIC", "setting": "Staphylococcus aureus [2]", "value": 8, "unit": "µg/mL"}
    ]},
    {"smiles": "CCc1cc(O)cc(O)c1C(=O)O[C@H]1[C@H](O)[C@H](OC)[C@H](OC/C2=C\\C=C\\C[C@H](O)/C(C)=C/[C@H](CC)[C@@H](O[C@@H]3OC(C)(C)[C@@H](O)[C@H](O)[C@@H]3O)/C(C)=C/C(C)=C/C[C@@H](CC)OC2=O)O[C@@H]1C", "values": [
      {"measurement": "MIC", "setting": "Micrococcus luteus", "value": 8, "unit": "µg/mL"},
      {"measurement": "MIC", "setting": "Bacillus thuringiensis", "value": 16, "unit": "µg/mL"},
      {"measurement": "MIC", "setting": "Staphylococcus aureus [1]", "value": "> 128", "unit": "µg/mL"},
      {"measurement": "MIC", "setting": "Enterococcus faecalis", "value": "> 128", "unit": "µg/mL"},
      {"measurement": "MIC", "setting": "Staphylococcus aureus [2]", "value": "> 128", "unit": "µg/mL"}
    ]},
    {"smiles": "CCc1c(Cl)c(O)c(Cl)c(O)c1C(=O)O[C@H]1[C@H](O)[C@H](OC)[C@H](OC/C2=C\\C=C\\C[C@H](O)/C(C)=C/[C@H](CC)[C@@H](O[C@@H]3OC(C)(C)[C@@H](OC(=O)C(C)C)[C@H](O)[C@@H]3O)/C(C)=C/C(C)=C/C[C@@H]([C@@H](C)O)OC2=O)O[C@@H]1C", "note": "[FIDAXOMICIN]", "values": [
      {"measurement": "MIC", "setting": "Micrococcus luteus", "value": 4, "unit": "µg/mL"},
      {"measurement": "MIC", "setting": "Bacillus thuringiensis", "value": 2, "unit": "µg/mL"},
      {"measurement": "MIC", "setting": "Staphylococcus aureus [1]", "value": 4, "unit": "µg/mL"},
      {"measurement": "MIC", "setting": "Enterococcus faecalis", "value": 16, "unit": "µg/mL"},
      {"measurement": "MIC", "setting": "Staphylococcus aureus [2]", "value": 1, "unit": "µg/mL"}
    ]}
  ]
}
